Measured values: paper PMC4261236 (Journal of Medicinal Chemistry, 2014)

What was measured:
[1] = system: sstr2-transfected HCT116 cells; assay: Cell internalization assay; format: cell-based, Human; details: for maximum internalized tracer: after 2 h at 37 °C, 4 nM tracer
Outline: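 sstr2-transfected HCT116 cells (Iscove's, 10% FBS, 1 mM Zeocin) in 12-well plates with 64Cu-labelled tracer at 4 nM final (labelled at >98% yield, used without purification). Surface-bound and internalized activity gamma-counted at 15, 30, 60, 120 and 240 min. Nonspecific binding from 1000-fold excess Y3-TATE. Values normalized to added activity and to BCA protein (%ID/mg).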

[2] = Biodistribution in tumor-bearing mice; format: in vivo; details: mouse, liver, intravenous, 1.85 MBq
[3] = system: sstr2-transfected HCT116 tumor-bearing female nu/nu mice; assay: Biodistribution in tumor-bearing mice; format: in vivo; details: for blood clearance (in words): 1 to 4 h p.i.; for tumor uptake blocked by co-injected Y3-TATE: 4 h p.i., 20 μg Y3-TATE co-injected
[4] = system: sstr2-transfected HCT116 tumor-bearing mice; assay: Small animal PET/CT imaging; format: in vivo; details: 2 h p.i.; for tumor SUV: PET/CT; for tumor SUV, blocked: unlabeled Y3-TATE co-injected to block

Row | Molecule | maximum internalized tracer [1] [%ID/mg] | tissue uptake at 24 h [2] [%ID/g] | blood clearance (in words) [3] | liver uptake (in words) ([3]; 1 h p.i.) | tumor uptake blocked by co-injected Y3-TATE [3] [%] | tumor SUV [4] | tumor SUV, blocked [4] | internalization (in words) ([1]; 37 °C, up to 4 h) | liver uptake (in words) ([3]; 4 and 24 h p.i.) | tumor-to-blood ratio (in words) ([3]; 1, 4 and 24 h p.i.) | tumor uptake (in words) ([3]; 4 and 24 h p.i.)
1 | C[C@@H](O)[C@H](NC(=O)[C@@H]1CSSC[C@H](NC(=O)[C@@H](Cc2ccccc2)NC(=O)CCCCCn2nnc3c2-c2ccccc2N(C(=O)CCNC(=O)CN2CCCN4CCN(CCCN(CP(=O)(O)O)CC4)CC2)Cc2ccccc2-3)C(=O)N[C@@H](Cc2ccc(O)cc2)C(=O)N[C@H](Cc2c[nH]c3ccccc23)C(=O)N[C@@H](CCCCN)C(=O)N[C@@H]([C@@H](C)O)C(=O)N1)C(=O)O (single isomer, unassigned) [^64Cu-AP-1, ^64Cu-CB-TE1A1P–DBCO–Y3-TATE, metal not drawn] | 45 ± 3 | < 1 | significantly slower than the blood clearance of ^64Cu-1A1P | significantly higher than that of ^64Cu-KP-1 and ^64Cu-1A1P | 63 | 4.6 ± 0.8 | 0.47 ± 0.18 | – | – | – | –
2 | C[C@@H](O)[C@H](NC(=O)[C@@H]1CSSC[C@H](NC(=O)[C@@H](Cc2ccccc2)NC(=O)CCCCCn2nnc3c2-c2ccccc2N(C(=O)CCNC(=O)CN2CCCN4CCN(CCCN(CP(=O)(O)O)CC4)CC2)Cc2ccccc2-3)C(=O)N[C@@H](Cc2ccc(O)cc2)C(=O)N[C@H](Cc2c[nH]c3ccccc23)C(=O)N[C@@H](CCCCN)C(=O)N[C@@H]([C@@H](C)O)C(=O)N1)C(=O)O (single isomer, unassigned) [^64Cu-AP-2, ^64Cu-CB-TE1A1P–DBCO–Y3-TATE, metal not drawn] | 73 ± 7 | – | – | – | – | – | – | – | – | – | –
3 | C[C@@H](O)[C@H](NC(=O)[C@@H]1CSSC[C@H](NC(=O)[C@@H](Cc2ccccc2)NC(=O)CCCCCn2nnc3c2-c2ccccc2N(C(=O)CCNC(=O)CN2CCCN4CCN(CCCN(CP(=O)(O)O)CC4)CC2)Cc2ccccc2-3)C(=O)N[C@@H](Cc2ccc(O)cc2)C(=O)N[C@H](Cc2c[nH]c3ccccc23)C(=O)N[C@@H](CCCCN)C(=O)N[C@@H]([C@@H](C)O)C(=O)N1)C(=O)O (single isomer, unassigned) [^64Cu-AP-3, ^64Cu-CB-TE1A1P–DBCO–Y3-TATE, metal not drawn] | – | – | – | – | – | – | – | slower internalization which was not saturated after 4 h | – | – | –
4 | C[C@@H](O)[C@H](NC(=O)[C@@H]1CSSC[C@H](NC(=O)[C@@H](Cc2ccccc2)NC(=O)CCCCCn2nnc3c2-c2ccccc2N(C(=O)CCNC(=O)CCOCCOCCOCCOCCOCCC(=O)NCCCCC(C(=O)O)N2CCCN4CCN(CCCN(CP(=O)(O)O)CC4)CC2)Cc2ccccc2-3)C(=O)N[C@@H](Cc2ccc(O)cc2)C(=O)N[C@H](Cc2c[nH]c3ccccc23)C(=O)N[C@@H](CCCCN)C(=O)N[C@@H]([C@@H](C)O)C(=O)N1)C(=O)O (some centres unmarked) [^64Cu-KP-1, ^64Cu-CB-TE1K1P–PEG4–DBCO–Y3-TATE, metal not drawn] | – | < 1 | significantly slower than the blood clearance of ^64Cu-1A1P | – | 84 | 3.2 ± 0.2 | 0.21 ± 0.06 | – | lower uptake in the liver than ^64Cu-AP-1 and ^64Cu-1A1P | – | –
5 | ^64Cu-CB-TE1A1P–Y3-TATE [^64Cu-1A1P] | – | – | – | – | 95 | 2.8 ± 0.4 | 0.19 ± 0.02 | – | – | significantly higher than both ^64Cu-AP-1 and ^64Cu-KP-1 at all time points | significantly higher tumor uptake than ^64Cu-KP-1 and ^64Cu-AP-1
